Assay results published in ChEMBL document CHEMBL5696442, “Discovery of type II inhibitors of TGFβ-activated kinase 1 (TAK1) and mitogen-activated protein kinase kinase kinase kinase 2 (MAP4K2)” (J Med Chem, 2015).

Assays:
Assay type in all cases: cell-based
[1] = biological target: Calcium/calmodulin-dependent protein kinase type 1 (Homo sapiens) (UniProt Q14012); assay: Inhibition of CaMK1alpha Lys1 labeling site harbouring LVAIKCIAK in human A-375 cells at 5 uM by KiNativ Profiling analysis relative to control
Method in brief: (§1)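 Intact A375 melanoma cells were treated with compound at 5 or 0.5 μM, then lysed. Lysate kinases were labeled with a lysine-reactive ATP or ADP-biotin probe (KiNativ). Inhibition is read as protection of each kinase labeling site from probe labeling.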

[2] = biological target: Cyclin-dependent kinase 2 (Homo sapiens) (UniProt P24941); assay: Inhibition of CDK2 Lys1 labeling site in human A-375 cells at 5 uM by KiNativ Profiling analysis relative to control; method in brief: as §1
[3] = biological target: Tyrosine-protein kinase JAK1 (Homo sapiens) (UniProt P23458); assay: Inhibition of JAK1 in human A-375 cells at 5 uM by KiNativ Profiling analysis relative to control
[4] = biological target: MAP/microtubule affinity-regulating kinase 3 (Homo sapiens) (UniProt P27448); assay: Inhibition of MARK3 Lys2 labeling site in human A-375 cells at 5 uM by KiNativ Profiling analysis relative to control
[5] = biological target: Cyclin-dependent kinase 17 (Homo sapiens) (UniProt Q00537); assay: Inhibition of PCTAIRE2 Lys1 labeling site harbouring SKLTENLVALKEIRLEHEEGAPCTAIR in human A-375 cells at 5 uM by KiNativ Profiling analysis relative to control
[6] = biological target: T1, Mixed lineage kinase domain-like protein (Homo sapiens) (UniProt Q8NB16); assay: Inhibition of MLKL Lys1 labeling site in human A-375 cells at 0.5 uM by KiNativ Profiling analysis relative to control
T1 sequence (whole entry): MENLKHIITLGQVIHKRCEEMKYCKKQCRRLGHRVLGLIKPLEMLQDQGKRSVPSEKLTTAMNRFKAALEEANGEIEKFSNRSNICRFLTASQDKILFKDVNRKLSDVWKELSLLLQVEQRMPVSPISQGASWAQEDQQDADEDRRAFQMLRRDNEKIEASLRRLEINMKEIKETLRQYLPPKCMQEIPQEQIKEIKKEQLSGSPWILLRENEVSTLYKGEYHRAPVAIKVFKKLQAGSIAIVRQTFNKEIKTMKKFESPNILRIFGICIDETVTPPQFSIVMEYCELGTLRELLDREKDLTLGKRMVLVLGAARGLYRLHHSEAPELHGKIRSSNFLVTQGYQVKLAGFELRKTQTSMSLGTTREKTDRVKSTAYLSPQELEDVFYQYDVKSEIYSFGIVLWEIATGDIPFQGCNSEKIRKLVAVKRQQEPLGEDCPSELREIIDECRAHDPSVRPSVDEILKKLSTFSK

[7] = biological target: Ribosomal protein S6 kinase alpha-2 (Homo sapiens) (UniProt Q15349); assay: Inhibition of RSK3 Protein Kinase Domain in human A-375 cells at 0.5 uM by KiNativ Profiling analysis relative to control
Method in brief: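 Live A375 melanoma cells treated with compound at 5 or 0.5 μM, then lysed. Lysate kinases were labeled with a lysine-reactive ATP or ADP-biotin probe. Inhibition was read as protection of labeling sites from the probe.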

[8] = biological target: Calcium/calmodulin-dependent protein kinase type 1 (Homo sapiens) (UniProt Q14012); assay: Inhibition of CaMK1a Lys1 labeling site in human A-375 cells at 0.05 uM by KiNativ Profiling analysis relative to control
[9] = biological target: Mitogen-activated protein kinase kinase kinase 1 (Homo sapiens) (UniProt Q13233); assay: Inhibition of MAP3K1 Lys2 labeling site in human A-375 cells at 0.05 uM by KiNativ Profiling analysis relative to control
[10] = biological target: T2, Mitogen-activated protein kinase kinase kinase 3 (Homo sapiens) (UniProt Q99759); assay: Inhibition of MAP3K3 Lys1 labeling site in human A-375 cells at 0.05 uM by KiNativ Profiling analysis relative to control
T2 sequence (whole entry): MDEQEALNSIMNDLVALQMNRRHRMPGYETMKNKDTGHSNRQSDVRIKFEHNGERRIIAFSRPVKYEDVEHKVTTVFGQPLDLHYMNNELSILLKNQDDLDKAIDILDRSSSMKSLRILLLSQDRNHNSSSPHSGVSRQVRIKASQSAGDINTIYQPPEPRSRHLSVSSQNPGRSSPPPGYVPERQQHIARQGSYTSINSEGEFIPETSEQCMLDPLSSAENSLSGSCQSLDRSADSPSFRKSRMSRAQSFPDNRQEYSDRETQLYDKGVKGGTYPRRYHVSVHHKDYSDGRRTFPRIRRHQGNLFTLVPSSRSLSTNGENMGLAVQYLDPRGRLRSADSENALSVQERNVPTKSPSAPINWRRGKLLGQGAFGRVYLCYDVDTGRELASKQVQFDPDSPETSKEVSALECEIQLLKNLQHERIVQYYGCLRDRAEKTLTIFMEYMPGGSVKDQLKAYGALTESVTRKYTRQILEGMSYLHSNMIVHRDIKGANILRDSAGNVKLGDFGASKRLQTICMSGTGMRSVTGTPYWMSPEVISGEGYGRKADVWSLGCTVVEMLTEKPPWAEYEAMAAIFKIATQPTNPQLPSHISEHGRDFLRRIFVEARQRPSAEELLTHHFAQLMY

[11] = biological target: Serine/threonine-protein kinase Nek6 (Homo sapiens) (UniProt Q9HC98); assay: Inhibition of NEK6 Lys2 labeling site in human A-375 cells at 0.05 uM by KiNativ Profiling analysis relative to control
[12] = biological target: T3, Serine/threonine-protein kinase Nek8 (Homo sapiens) (UniProt Q86SG6); assay: Inhibition of NEK8 Lys2 labeling site in human A-375 cells at 0.05 uM by KiNativ Profiling analysis relative to control
T3 sequence (whole entry): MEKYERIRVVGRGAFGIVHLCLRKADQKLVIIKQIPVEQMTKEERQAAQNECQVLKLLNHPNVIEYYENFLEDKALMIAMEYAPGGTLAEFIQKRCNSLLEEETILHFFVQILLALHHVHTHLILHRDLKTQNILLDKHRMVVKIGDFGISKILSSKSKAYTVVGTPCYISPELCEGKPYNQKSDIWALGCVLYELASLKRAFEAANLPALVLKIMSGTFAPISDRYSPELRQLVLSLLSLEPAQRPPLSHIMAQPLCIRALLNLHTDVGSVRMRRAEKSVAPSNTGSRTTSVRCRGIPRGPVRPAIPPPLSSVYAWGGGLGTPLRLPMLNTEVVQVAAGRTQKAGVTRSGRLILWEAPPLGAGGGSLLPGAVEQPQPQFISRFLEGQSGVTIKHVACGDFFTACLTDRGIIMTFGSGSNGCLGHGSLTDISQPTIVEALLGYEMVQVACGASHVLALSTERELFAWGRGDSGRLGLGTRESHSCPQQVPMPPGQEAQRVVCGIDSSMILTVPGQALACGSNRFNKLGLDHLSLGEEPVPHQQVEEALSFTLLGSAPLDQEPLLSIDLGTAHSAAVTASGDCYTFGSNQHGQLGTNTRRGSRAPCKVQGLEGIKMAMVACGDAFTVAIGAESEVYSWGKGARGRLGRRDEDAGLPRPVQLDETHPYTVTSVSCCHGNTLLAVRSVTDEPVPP

Calcium/calmodulin-dependent protein kinase type 1 (Homo sapiens), sequence (Q14012 whole entry, looked up): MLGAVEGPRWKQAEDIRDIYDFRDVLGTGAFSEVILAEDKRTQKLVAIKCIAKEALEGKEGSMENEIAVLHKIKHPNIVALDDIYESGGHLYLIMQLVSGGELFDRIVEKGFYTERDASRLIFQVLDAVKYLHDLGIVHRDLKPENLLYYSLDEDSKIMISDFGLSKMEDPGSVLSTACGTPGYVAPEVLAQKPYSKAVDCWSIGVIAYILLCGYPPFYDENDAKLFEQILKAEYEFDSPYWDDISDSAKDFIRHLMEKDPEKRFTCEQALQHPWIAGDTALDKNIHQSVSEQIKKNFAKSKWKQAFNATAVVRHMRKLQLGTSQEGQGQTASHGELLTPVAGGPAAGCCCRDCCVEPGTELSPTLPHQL
Cyclin-dependent kinase 17 (Homo sapiens), sequence (Q00537 whole entry, looked up, the tested form may be a part): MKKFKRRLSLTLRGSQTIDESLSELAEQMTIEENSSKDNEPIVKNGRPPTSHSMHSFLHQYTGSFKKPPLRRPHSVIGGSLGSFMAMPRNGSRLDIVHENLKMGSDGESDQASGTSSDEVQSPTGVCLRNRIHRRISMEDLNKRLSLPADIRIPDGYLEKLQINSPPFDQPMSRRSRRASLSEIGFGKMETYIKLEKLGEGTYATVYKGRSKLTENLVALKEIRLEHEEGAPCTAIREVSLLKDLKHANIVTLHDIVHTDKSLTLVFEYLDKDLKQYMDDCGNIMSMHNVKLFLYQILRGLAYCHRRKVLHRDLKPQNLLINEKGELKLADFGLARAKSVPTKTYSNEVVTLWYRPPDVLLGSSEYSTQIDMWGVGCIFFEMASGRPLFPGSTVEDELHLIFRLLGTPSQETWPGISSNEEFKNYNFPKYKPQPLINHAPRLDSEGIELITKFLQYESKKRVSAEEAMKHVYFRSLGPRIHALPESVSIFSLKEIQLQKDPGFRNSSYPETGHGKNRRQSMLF
Mitogen-activated protein kinase kinase kinase 1 (Homo sapiens), sequence (Q13233 whole entry): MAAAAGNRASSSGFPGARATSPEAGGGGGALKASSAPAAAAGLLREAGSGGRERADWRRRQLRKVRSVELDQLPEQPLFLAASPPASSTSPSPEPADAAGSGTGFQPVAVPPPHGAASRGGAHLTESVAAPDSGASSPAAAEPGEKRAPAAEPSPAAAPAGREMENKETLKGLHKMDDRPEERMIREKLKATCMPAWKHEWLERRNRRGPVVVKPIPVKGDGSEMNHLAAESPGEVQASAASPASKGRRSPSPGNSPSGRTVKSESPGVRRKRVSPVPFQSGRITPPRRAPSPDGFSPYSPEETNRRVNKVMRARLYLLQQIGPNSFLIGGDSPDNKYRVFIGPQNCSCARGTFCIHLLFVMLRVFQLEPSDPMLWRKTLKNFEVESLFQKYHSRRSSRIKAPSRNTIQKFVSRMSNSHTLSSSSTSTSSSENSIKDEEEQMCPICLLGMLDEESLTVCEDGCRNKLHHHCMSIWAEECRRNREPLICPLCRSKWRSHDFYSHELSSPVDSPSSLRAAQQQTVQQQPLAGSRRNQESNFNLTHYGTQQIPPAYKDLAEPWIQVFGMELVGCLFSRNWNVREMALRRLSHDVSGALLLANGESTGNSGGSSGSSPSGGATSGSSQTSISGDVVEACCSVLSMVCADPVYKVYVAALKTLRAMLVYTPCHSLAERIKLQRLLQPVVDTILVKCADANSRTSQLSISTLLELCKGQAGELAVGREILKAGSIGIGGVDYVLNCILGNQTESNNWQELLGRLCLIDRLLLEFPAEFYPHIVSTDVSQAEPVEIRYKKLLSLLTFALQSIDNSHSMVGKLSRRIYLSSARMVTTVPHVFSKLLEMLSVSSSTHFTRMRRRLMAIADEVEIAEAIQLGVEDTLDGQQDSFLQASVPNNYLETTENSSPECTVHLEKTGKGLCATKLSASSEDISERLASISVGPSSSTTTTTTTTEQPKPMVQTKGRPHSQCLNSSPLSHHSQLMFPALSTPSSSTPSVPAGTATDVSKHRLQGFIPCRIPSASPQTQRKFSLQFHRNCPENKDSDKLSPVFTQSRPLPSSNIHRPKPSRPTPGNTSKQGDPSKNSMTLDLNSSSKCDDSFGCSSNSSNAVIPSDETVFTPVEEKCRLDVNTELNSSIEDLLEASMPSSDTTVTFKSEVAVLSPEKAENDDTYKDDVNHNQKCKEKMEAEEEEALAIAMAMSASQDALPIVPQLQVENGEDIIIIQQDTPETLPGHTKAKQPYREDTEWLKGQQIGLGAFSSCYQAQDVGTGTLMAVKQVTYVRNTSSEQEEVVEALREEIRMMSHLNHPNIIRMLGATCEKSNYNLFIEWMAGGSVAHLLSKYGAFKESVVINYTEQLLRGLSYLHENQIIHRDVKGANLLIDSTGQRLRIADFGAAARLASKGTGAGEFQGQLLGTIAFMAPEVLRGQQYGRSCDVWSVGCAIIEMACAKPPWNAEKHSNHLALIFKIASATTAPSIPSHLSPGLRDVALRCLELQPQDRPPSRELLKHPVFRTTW
Serine/threonine-protein kinase Nek6 (Homo sapiens), sequence (Q9HC98 whole entry): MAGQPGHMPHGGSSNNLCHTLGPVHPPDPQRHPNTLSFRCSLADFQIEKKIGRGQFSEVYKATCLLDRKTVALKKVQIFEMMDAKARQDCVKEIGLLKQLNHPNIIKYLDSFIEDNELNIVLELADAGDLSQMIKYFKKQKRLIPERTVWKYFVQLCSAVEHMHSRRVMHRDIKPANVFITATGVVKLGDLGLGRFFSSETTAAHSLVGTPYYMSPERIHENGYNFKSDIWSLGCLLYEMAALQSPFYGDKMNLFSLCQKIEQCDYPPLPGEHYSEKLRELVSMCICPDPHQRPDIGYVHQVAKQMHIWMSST
MAP/microtubule affinity-regulating kinase 3 (Homo sapiens), sequence (P27448 whole entry, looked up): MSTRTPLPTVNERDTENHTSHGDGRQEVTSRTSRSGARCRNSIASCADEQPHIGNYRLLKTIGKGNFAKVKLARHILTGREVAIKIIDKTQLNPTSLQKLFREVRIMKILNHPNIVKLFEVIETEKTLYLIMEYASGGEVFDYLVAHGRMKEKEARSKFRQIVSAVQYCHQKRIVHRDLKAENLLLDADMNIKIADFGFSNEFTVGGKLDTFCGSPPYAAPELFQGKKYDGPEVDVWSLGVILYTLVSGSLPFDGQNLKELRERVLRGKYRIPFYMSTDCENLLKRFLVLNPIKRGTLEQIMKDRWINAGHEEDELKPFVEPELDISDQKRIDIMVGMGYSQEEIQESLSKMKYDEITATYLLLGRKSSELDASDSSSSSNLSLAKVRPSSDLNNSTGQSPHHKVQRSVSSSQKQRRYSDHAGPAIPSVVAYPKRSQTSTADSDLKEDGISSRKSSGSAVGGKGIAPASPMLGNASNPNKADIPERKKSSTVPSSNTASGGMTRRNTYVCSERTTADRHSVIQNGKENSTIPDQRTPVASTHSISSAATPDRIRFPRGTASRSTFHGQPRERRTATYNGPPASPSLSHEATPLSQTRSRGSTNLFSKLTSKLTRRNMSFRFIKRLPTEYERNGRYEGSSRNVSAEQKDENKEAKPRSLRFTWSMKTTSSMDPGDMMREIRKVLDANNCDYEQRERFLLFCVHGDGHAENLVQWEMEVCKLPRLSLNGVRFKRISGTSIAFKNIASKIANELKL
Ribosomal protein S6 kinase alpha-2 (Homo sapiens), sequence (Q15349 whole entry, the tested form may be a part): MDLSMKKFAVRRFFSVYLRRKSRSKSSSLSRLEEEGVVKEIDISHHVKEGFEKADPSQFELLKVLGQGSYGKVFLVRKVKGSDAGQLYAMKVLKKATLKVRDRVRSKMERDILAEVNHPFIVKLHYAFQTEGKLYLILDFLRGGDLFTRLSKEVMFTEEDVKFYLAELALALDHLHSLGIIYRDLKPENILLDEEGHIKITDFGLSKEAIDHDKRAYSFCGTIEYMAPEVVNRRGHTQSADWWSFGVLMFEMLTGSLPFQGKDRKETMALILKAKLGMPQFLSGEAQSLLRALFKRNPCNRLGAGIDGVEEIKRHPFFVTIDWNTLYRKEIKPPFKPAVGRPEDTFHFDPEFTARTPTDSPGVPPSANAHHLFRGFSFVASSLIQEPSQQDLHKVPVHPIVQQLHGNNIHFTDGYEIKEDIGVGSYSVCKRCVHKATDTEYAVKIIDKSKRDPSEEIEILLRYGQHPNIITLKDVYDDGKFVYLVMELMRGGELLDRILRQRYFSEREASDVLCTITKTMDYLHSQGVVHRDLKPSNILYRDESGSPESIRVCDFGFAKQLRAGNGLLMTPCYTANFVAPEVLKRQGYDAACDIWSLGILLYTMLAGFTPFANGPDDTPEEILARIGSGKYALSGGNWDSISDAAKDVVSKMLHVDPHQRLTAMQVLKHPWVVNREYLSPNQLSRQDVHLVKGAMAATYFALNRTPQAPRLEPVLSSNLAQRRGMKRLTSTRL

| Structure (SMILES) | inhibition [1] | inhibition [2] | inhibition [3] | inhibition [4] | inhibition [5] | inhibition [6] | inhibition [7] | inhibition [8] | inhibition [9] | inhibition [10] | inhibition [11] | inhibition [12] |
| --- | --- | --- | --- | --- | --- | --- | --- | --- | --- | --- | --- | --- |
| CCN1CCN(Cc2ccc(NC(=O)c3ccc(C)c(Oc4ccnc5[nH]ccc45)c3)cc2C(F)(F)F)CC1 | 91.8% | 37.3% | 3.9% | 7.8% | 56.6% | 7.8% | 0.9% | 34.9% | 16.8% | 16.7% | 10.6% | -1.6% |
| CCN1CCN(Cc2ccc(NC(=O)c3ccc(C)c(/C=C/c4cnc5[nH]ccc5c4OC)c3)cc2C(F)(F)F)CC1 | 31.9% | 17.6% | 27% | 8.9% | 21.3% | 20.1% | 3.2% | 21.5% | 23.1% | 31% | 5.8% | -9.3% |
